Most compounds without a hit are left out; they make up all but 12% or so of the library.
KCC2 mod: KCC2 cotransporter modulators, thallium flux, primary screen, cell-based, HEK293 KCC2, FluoZin-2 fluorescence, MLSMR; Solute carrier family 12 member 5 (Homo sapiens), Q9H2X9; KCC2 cells, thallium flux FluoZin-2 fluorescence; B-score of Tl+ flux slope (higher = more flux/activation; lower = inhibition) at 10 µM; 190,000 compounds, 2.2% hits;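 active means thallium flux slope and its plate-corrected score both differing from the plate sample mean at a set confidence after two filtering rounds, in either direction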;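 further: slope of fluorescence scaled to starting intensity during 10 to 20 s after thallium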
WT yeast gro inh: growth inhibition of WT strain, primary screen, mitochondrial fusion inhibitor project, WT and mutant strains, chemical genetic; mitochondrial fusion phenotypic screen; inhibition, % at 10 µM; 190,000 compounds, 2.1% hits; in the data active means inhibition above about 58%; tested in S. cerevisiae
Diaph act CS: compounds boosting diaphorase resazurin reduction – biochemical, uHTS, resorufin fluorescence, counter-screen for diaphorase-coupled primary assays, primary screen. 190,000 compounds, 0.005% hits. activation factor at 20 µM. Diaphorase/resazurin coupled assay, 16 min; hits give high values; 1 = vehicle wells, 0 = NADH-free wells;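 active means diaphorase activity raised at least twofold by the compound at 20 µM; inactive means activation factor below 2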
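test system = bacterial diaphorase enzyme (C. kluyveri) | quantity = enzyme 0.07 U/mL final | reagent = NADH substrate 0.114 mM plus resazurin dye 0.1 mM, final | incubation = 16 min enzyme reaction, ambient temperature | buffer or medium = HEPES pH 7.4 buffer with MgCl2 and Tween 20 | signal = fluorescence of resorufin, 544 nm excitation, 590 nm emission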
Diaphorase inh: diaphorase inhibitors and chemical oxidizers, primary screen, counter-screen for diaphorase-coupled primary assays, biochemical, uHTS, resorufin fluorescence; diaphorase resazurin-to-resorufin fluorescence, NADH, 16 min; bacterial (C. kluyveri) enzyme, not human; inhibition, % at 20 µM; 190,000 compounds, 0.69% hits; AID 1217, 2008;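 active means primary screen inhibition at 20 µM above a set limit, cut at about 50% in these data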;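 further: plate controls were DMSO with full reaction for no effect and wells lacking NADH for full effect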
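Test system: bacterial diaphorase enzyme (C. kluyveri); Quantity: 0.14 U/mL diaphorase, enzyme working solution; Times: reaction incubation of 16 min at room temperature; Measured by: fluorescence of resorufin formed from resazurin, Ex 544/Em 590 nm; Benchmarks: positive control minus NADH, DMSO neutral control.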
L major viab: Leishmania major promastigote growth inhibition, primary screen. Leishmania major promastigotes, resazurin fluorescence viability. 200,000 compounds, 9% hits. inhibition, % at 10 µM; in the data active means inhibition above about 50%;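 further: promastigotes grown with compound for 44 hours at 28 °C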
ROMK primary: ROMK potassium channel modulators, primary screen, cell-based, thallium flux, MLSMR library; AID 1918, 2009; 130,000 compounds, 2% hits; ATP-sensitive inward rectifier potassium channel 1 (Homo sapiens), P48048; B-score at 10 µM; Tet-inducible ROMK, thallium flux fluorescence; actives lie on both sides;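 active means signal ratio slope over the read window, or its plate-corrected B-score, at least 3 SD from the plate mean, either direction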;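 further: B-score of the F/F0 ratio slope over 7 to 12 s after thallium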
* = called active by the depositor; / = no result shown.

SMILES	KCC2 mod	WT yeast gro inh	Diaph act CS	Diaphorase inh	L major viab	ROMK primary
Cc1[nH]nc2c1C(c1ccco1)C(C#N)=C(N)O2 (stereo not given)	-0.87	0	1	0	25	-1.6
CN(C)CCNC(=O)c1ccc(CS(=O)(=O)c2ccc(Br)cc2)o1	0.45	12	/	/	77*	/
Cc1ccc(Cl)cc1NC(=O)c1ccc(NC(=O)CCC(=O)O)cc1	1.7	-18	0.9	13	53*	1.4
O=C(O)CCc1ncc(C(F)(F)F)cc1Cl	0.21	-12	1	2	-5	/
NC(=O)c1ccsc1NC(=O)CSc1nnc(Nc2ccccc2)s1	-1	5	0.9	12	57*	-1.2
O=S(=O)(NCC(c1cccnc1)N1CCN(c2ccc(F)cc2)CC1)c1cc(F)ccc1F (stereo not given)	-0.00011	5	/	/	95*	-2.9
CC(=C/C(=O)O)/C(=C\c1ccc(Br)o1)C(=O)O	1.4	/	/	/	/	/
O=[N+]([O-])c1cccc(/C=N/Nc2nc(NCc3ccccc3)nc(N3CCOCC3)n2)c1O	-1.6	-10	/	/	99*	-0.53
CCc1nc2ccccc2c(C(=O)Oc2cccc3cccnc23)c1C	/	0	0.8	24	2	-0.26
Cc1ccsc1/C=N/NC(=O)c1sccc1C	5.7*	-17	0.9	8	-4	/
CCCCNC(=O)CCCn1c(=O)[nH]c2ccc(Br)cc2c1=O	-0.17	6	0.9	13	0	/
COc1ccc(C(=O)NN=C(Cc2ccccc2)Cc2ccccc2)cc1OC	0.92	-3	0.9	12	51*	-0.48
COc1ccc(NC(=O)COC(=O)c2ccc(S(=O)(=O)N(C)c3ccccc3OC)cc2)cc1OC	-0.72	-3	0.9	12	27	-0.6
Cc1cc(N/N=C/c2cccc([N+](=O)[O-])c2)nc(-n2nc(C)cc2C)n1	0.18	/	/	/	/	/
COc1ccc(C(O)c2nccc3cc(OC)c(OC)cc23)cc1OC (stereo not given)	0.77	1	0.9	11	2	0.19
CC(C)CNC(=O)[C@H](Cc1ccccc1)NC(=O)c1ccco1	-1.1	-11	1	3	5	3.2*
COc1cccc(Nc2nnc(SCN3C(=O)c4ccccc4C3=O)s2)c1	1.3	-22	1	3	1	/
O=[N+]([O-])c1cccnc1N1CCC(c2cc(-c3cccc(C(F)(F)F)c3)n[nH]2)CC1	-0.037	78*	0.8	21	17	/
COC(=O)C1=CN(c2ccc(OC)cc2)C=C(C(=O)OC)C1c1ccc(C)c([N+](=O)[O-])c1	-0.38	6	0.9	14	99*	-0.65
O=C1CC(=O)C(n2cncn2)C(c2c(F)cccc2Cl)C1 (stereo not given)	/	-5	0.8	20	-8	/
CCC(C)C1C(C#N)=C(N)Oc2n[nH]c(C)c21 (stereo not given)	-0.66	-4	0.9	9	67*	/
Cc1ccc(Nc2nnc(SCC(=O)NCCN3C(=O)CSC3=O)s2)cc1	0.28	9	0.8	16	-2	/
Cc1cc(C)c2nc(NNC(=O)c3ccc(S(=O)(=O)N4CC(C)CC(C)C4)cc3)sc2c1 (stereo not given)	-0.003	11	0.9	15	99*	0.14
O=C(CCN1C(=O)c2cccc3cccc(c23)C1=O)N1CCN(Cc2ccc3c(c2)OCO3)CC1	/	23	0.8	18	37	-1.1
COc1ccccc1NC(=O)COC(=O)c1ccc2c(c1)nc(C)n2-c1ccccc1	-0.75	9	0.8	18	57*	0.69
CCOc1cccc(CNCCSc2nnnn2C)c1	/	8	1.2	-19	-3	/
O=C(CCSCc1ccc(Cl)cc1)NC1CCCC1	-0.39	15	0.9	5	1	0.9
CCCCSc1ccc(NC(=O)c2cccnc2)cc1	-0.3	1	0.9	14	-5	0.98
Cc1cccc(NC(=O)CN2C(=O)S/C(=C\C(=O)Nc3ccc(Cl)cc3)C2=O)c1	1	2	1	1	54*	0.74

Screens from PubChem BioAssay.
